PGC1a acetyl inh – lowers PGC1a acetylation signal in U2OS cells | hit rate 0.17% among 350,000 | AlphaScreen anti-acetyl-lysine; with virally co-expressed GCN5 acetyltransferase | AID 651687 | inhibition, % at 15.6 µM;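 active = every replicate shows inhibition of at least 40%; inconclusive = mean inhibition at least 40% but some replicate below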
MITF TRPM1 HTS – MITF TRPM1 promoter activation in melanoma cells; SK-MEL-5 TRPM1-promoter luciferase, 24 h; % of positive control, neutral wells = 0; activation, % at 12.5 µM; hit rate 0.75% among 300,000; AID 588334;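 active = mean activation of at least 80% with every replicate also reaching 80%; inconclusive = mean reaches 80% but some replicate falls short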
Cneo AK release – Cryptococcus neoformans lysis via adenylate kinase release; hit rate 0.2% among 360,000; C. neoformans lysis, adenylate kinase release luminescence, 4 h; normalised: neutral wells 0, clomiphene wells 100; lysis activity, % at 15 µM; AID 651654;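 active = mean lysis activity across replicates of at least 80%, whatever share of replicates individually reach that level; inactive = mean lysis activity below 80%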
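read-out = cell lysis signal | test system = log-phase Cryptococcus neoformans yeast cells | input = cells at 5 × 10^6 per mL | medium = fresh YPD growth medium | signal = luminescent adenylate kinase detection reagent | timing = 4 h at 37 °C static, read 1 h later | dosing = single dose | controls = Clomiphene as positive lysis control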
Wnt act – Wnt/beta-catenin pathway activation; activation, % at 9.35 µM; Wnt/beta-catenin reporter cell assay, activator, plate reader; hit rate 1.2% among 300,000; in the data active = activation above about 30%, passing the limit was not always enough; inconclusive = no clear call, values can overlap the other calls
A number is an active result; 0 = inactive; ? = inconclusive; - = no result given; ! = not active in a repeat. Rows were chosen to be rich in hits. Some 1.5% of all compounds tested hit in one or more screens of this group.

SMILES	PGC1a acetyl inh	MITF TRPM1 HTS	Cneo AK release	Wnt act
COc1ccc(OCc2cc(C(=O)NC(C)c3cnn(C)c3)no2)c(Cl)c1 (configuration not stated)	0	81.4	0	0
O=C(c1cc2ccccc2oc1=O)N1CCOCC1	0	0	0	35.3
C[C@@H]1CN([C@@H](C)CO)S(=O)(=O)c2ccc(-c3cccnc3)cc2O[C@@H]1CN(C)Cc1cncnc1	0	-	0	-
NC(=O)C(=O)N/N=C1\CCc2ccccc21	0	0	0	33
CC(C)CC#Cc1ccc2c(c1)O[C@@H](CN(C)C(=O)C1CCC1)[C@@H](C)CN([C@H](C)CO)S2(=O)=O	0	-	100	-
C[C@@H]1CN([C@@H](C)CO)C(=O)c2c(c3ccccc3n2C)-c2ccccc2CO[C@@H]1CN(C)Cc1ccc(C(F)(F)F)cc1	0	-	-	-
C[C@@H]1CN([C@H](C)CO)S(=O)(=O)c2ccc(C#CC(C)(C)O)cc2O[C@H]1CN(C)C(=O)CN(C)C	0	-	0	-
Cc1noc(C)c1S(=O)(=O)Nc1ccc2c(c1)C(=O)N([C@H](C)CO)C[C@H](C)[C@H](CN(C)Cc1ccncc1)O2	0	-	91	-
CNc1nc(-c2ccc(Cl)cc2)cs1	-	?	0	-
C[C@H](NC(=O)C[C@H]1CC[C@@H](NC(=O)C2CCC2)[C@H](CO)O1)c1ccccc1	0	-	0	-
Cn1c(SCC(=O)c2ccccc2)nnc1-c1cnccn1	0	0	0	0
Nc1ccccc1C#Cc1ccccc1	-	132.8	0	38.9
Cc1ccnc(NC(=O)Nc2ccc3c(c2)N(C)C(=O)CS3)c1	0	187.2	0	0
COc1ccc(C(=O)CC(=O)c2ccccc2)cc1	0	-	0	82.6
Cc1ccc(-c2cc(C(=O)NC3CCCC3)no2)cc1	0	125.0	0	0
CC(C)NC(=O)N(C)C[C@@H]1Oc2ccc(NC(=O)C3CCCCC3)cc2C(=O)N([C@@H](C)CO)C[C@@H]1C	-	-	0	-
CC(C)c1ccc(C(=O)NC2=NCCS2)cc1	0	0	-	44.5
O=C(C[C@H]1CC[C@@H]2[C@H](COC[C@@H](O)CN2S(=O)(=O)c2ccc(Cl)cc2)O1)N[C@H]1CCN(Cc2ccccc2)C1	0	-	0	-
Cc1cc(Cn2nc(-c3ccccc3)cc2C(=O)NCc2cccs2)on1	0	0	0	0
COc1ccc(/C=N/NC(=O)c2sccc2C)c2ccccc12	0	-	-	0
COc1ccc(-c2csc(Nc3cc(C)ccn3)n2)cc1C	0	0	0	0
CCC(=O)N(C)C[C@@H]1Oc2cc(-c3cncnc3)ccc2S(=O)(=O)N([C@@H](C)CO)C[C@@H]1C	0	-	0	-
CC(=O)N[C@@H]1CC[C@@H](CCNC(=O)C2CCC2)O[C@H]1CO	0	-	0	-
COc1ccc2c3c(n(C)c2c1)[C@H](CO)N(Cc1ccncc1)CC31CN(C(=O)Nc2cccc(F)c2)C1	0	-	-	-
N/C(=N\NC(=O)Nc1ccccc1)c1ccccn1	0	-	0	36
SMILES	PGC1a acetyl inh	MITF TRPM1 HTS	Cneo AK release	Wnt act
Cc1sc(NC(=O)c2cccs2)nc1-c1ccccc1	0	-	0	47.3
CCCCCn1cnc2c(sc3nc4c(cc32)CSC(C)(C)C4)c1=O	0	94.1	0	-
Cc1ccc(S(=O)(=O)N(C)C[C@@H]2Oc3c(NC(=O)NC4CCCCC4)cccc3C(=O)N([C@H](C)CO)C[C@@H]2C)cc1	0	-	0	-
O=C(O)c1ccc(-n2cc(C(=O)c3ccccc3O)cn2)cc1	0	0	0	0
Oc1ccc(-c2nccc(-c3ccccn3)n2)cc1	0	100.9	0	0
C/C=C/c1cnc2c(c1)C(=O)N([C@H](C)CO)C[C@@H](C)[C@@H](CN(C)C(=O)C1CC1)O2	0	-	-	-
C=CCNC(=O)C1CC1(c1cccc(C)c1)c1cccc(C)c1 (configuration not stated)	0	-	0	42
C[C@H](CO)N1C[C@H](C)[C@@H](CN(C)C(=O)CN(C)C)Oc2cc(C#Cc3ccc(F)cc3)ccc2S1(=O)=O	0	-	0	-
O=C(Nc1nc2ccc(Cl)cc2s1)C1CCCO1 (configuration not stated)	0	0	0	-
N/C(=N\OC(=O)c1ccc2ccccc2c1)c1ccccc1Cl	0	?	0	46.6
Cc1cc(NC(=O)CCS(=O)(=O)c2nc(-c3ccccc3)cc(C(F)(F)F)n2)no1	90	-	0	0
CNC(=O)C[C@@H]1CC[C@@H]2[C@H](COC[C@H](O)CN2S(=O)(=O)c2cccc(Cl)c2)O1	0	-	100	-
N#Cc1ccc(C(=O)NC2=NCCS2)cc1	0	0	0	0
COc1ccc(OC)c(NC(=S)NCCSc2ccc(C)cc2)c1	-	0	-	0
O=C(CCNC(=O)c1ccc(Br)cc1)Nc1ccc(S(=O)(=O)N2CCOCC2)cc1	0	0	0	35.9
COc1c(C(=O)Nc2nccs2)ccc2ccccc12	-	0	0	37.2
O=C(NC1CCCC1)N1CCCCN2[C@H](CO)[C@H](c3ccc(-c4cncnc4)cc3)[C@@H]2C1	0	-	103.2	-
O=C(Nc1ccccc1F)N1C[C@@H]2[C@H](c3ccccc31)[C@H](CO)N2C(=O)c1ccc(F)cc1	0	-	0	-
COCC#Cc1cnc2c(c1)C(=O)N([C@H](C)CO)C[C@@H](C)[C@H](CN(C)S(C)(=O)=O)O2	0	-	0	-
COc1cccc(-c2nc(-c3ccccn3)no2)c1OC	0	84.3	0	59.8
CCOC(=O)c1ccc(NC(=O)CCSCCc2ccccn2)cc1	-	85.9	0	-
Nc1c2c(nc3sc4c(c13)CCCC4)-c1ccccc1CC2	0	-	0	42.3
Clc1ccc(N=C2SCC3CCCCN23)cc1 (configuration not stated)	0	97.0	0	0
COc1ccc(-c2cc(C(=O)N/N=C/c3cc(OC)c(OC)cc3OC)c3ccccc3n2)cc1	45	-	0	0
C[C@@H]1CCCCO[C@@H](CN(C)Cc2ccncc2)[C@H](C)CN([C@H](C)CO)C(=O)c2cc(NC(=O)Nc3ccccc3)ccc2O1	0	-	0	-
SMILES	PGC1a acetyl inh	MITF TRPM1 HTS	Cneo AK release	Wnt act
CCOC(=O)c1sc(=NC(=O)c2ccco2)n(C)c1C	0	0	-	0
COc1ccc(NC(=O)/C(=C\c2ccc3c(c2)OCO3)NC(C)=O)cc1	-	0	0	46.7
Cc1ccc(-c2cnc3ccccc3n2)cc1C	0	0	0	40.2
CC(C)C#Cc1cnc2c(c1)C(=O)N([C@@H](C)CO)C[C@H](C)[C@@H](CN(C)Cc1cncnc1)O2	0	-	0	-
CC1=C/C(=N\OS(=O)(=O)c2ccccc2)C(C)=CC1=O	60.0	0	0	-
COc1cc2cnc(C3=CCCCC3)cc2cc1OC	0	0	0	0
COc1ccc(C(=O)COC(=O)c2n[nH]c3ccccc23)c(OC)c1	-	96	0	0
C=CCn1c(-c2csc(-c3ccccc3)n2)n[nH]c1=S	0	0	0	0
O=C(NCC[C@H]1CC[C@H](NS(=O)(=O)c2ccc(F)cc2)[C@@H](CO)O1)c1ccc2c(c1)OCO2	0	-	102	0

High-throughput results deposited in PubChem by Broad Institute.
